{"source": "ChEMBL document CHEMBL3259728", "about": "“Design, synthesis and biological evaluation of some novel substituted quinazolines as antitumor agents” (2014)", "assay_type_in_all_cases": "functional", "key": {"CAKI-1": {"system": "CAKI-1", "test": "Cytotoxicity against human CAKI-1 cells after 48 hrs by SRB assay", "conditions": "CAKI-1, 48 h", "procedure,_shortened": "(§1)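 NCI 60-cell-line panel of human tumour lines from nine cancer types. Continuous 48 h exposure at five 10-fold dilutions from 10^-4 to 10^-8 M, with 5-FU as positive control. SRB protein stain read spectrophotometrically at time zero, untreated control and each concentration. GI50, TGI and LC50 were derived from the [(Ti−Tz)/(C−Tz)]×100 growth relations, and out-of-range values are given as > or < the tested limits.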"}, "M14 [1]": {"system": "M14", "test": "Growth inhibition of human M14 cells assessed as cell growth at 10^-7 M after 48 hrs by SRB assay", "conditions": "M14, 48 h, read-out: Activity"}, "KM12 [2]": {"system": "KM12", "test": "Growth inhibition of human KM12 cells assessed as cell growth at 10^-5 M after 48 hrs by SRB assay", "conditions": "KM12, 48 h, read-out: Activity"}, "SNB-19 [3]": {"system": "SNB-19", "test": "Growth inhibition of human SNB19 cells assessed as cell growth at 10^-8 M after 48 hrs by SRB assay", "conditions": "SNB-19, 48 h, read-out: Activity"}, "M14 [4]": {"system": "M14", "test": "Growth inhibition of human M14 cells assessed as cell growth at 10^-5 M after 48 hrs by SRB assay", "conditions": "M14, 48 h, read-out: Activity"}, "KM12 [5]": {"system": "KM12", "test": "Growth inhibition of human KM12 cells assessed as cell growth at 10^-6 M after 48 hrs by SRB assay", "conditions": "KM12, 48 h, read-out: Activity"}, "M14 [6]": {"system": "M14", "test": "Growth inhibition of human M14 cells assessed as cell growth at 10^-4 M after 48 hrs by SRB assay", "conditions": "M14, 48 h, read-out: Activity"}, "[7]": {"test": "Growth inhibition of human LOXIMVI cells assessed as cell growth at 10^-4 M after 48 hrs by SRB assay", "conditions": "LOX IMVI, read-out: Activity"}, "786-0": {"system": "786-0", "test": "Growth inhibition of human 786-0 cells assessed as cell growth at 10^-4 M after 48 hrs by SRB assay", "conditions": "786-0, 48 h, read-out: Activity", "procedure,_shortened": "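Five-dose NCI panel protocol. Each dose (10^-4 to 10^-8 M, 10-fold steps) was given as 48 h continuous exposure, and protein was measured by SRB staining. Percentage growth at each level is [(Ti−Tz)/(C−Tz)]×100, where Tz is time-zero absorbance and C is untreated control.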"}, "HCT-116": {"system": "HCT-116", "test": "Cytotoxicity against human HCT116 cells after 48 hrs by SRB assay", "conditions": "HCT-116, 48 h", "procedure,_shortened": "as §1"}, "[8]": {"test": "Growth inhibition of human UACC62 cells assessed as cell growth at 10^-8 M after 48 hrs by SRB assay", "conditions": "UACC-62, 48 h, read-out: Activity"}, "HOP-62": {"system": "HOP-62", "test": "Growth inhibition of human HOP62 cells assessed as cell growth at 10^-6 M after 48 hrs by SRB assay", "conditions": "HOP-62, 48 h, read-out: Activity"}, "[9]": {"test": "Growth inhibition of human HCC2998 cells assessed as cell growth at 10^-5 M after 48 hrs by SRB assay", "conditions": "HCC 2998, 48 h, read-out: Activity"}, "SN12C": {"system": "SN12C", "test": "Growth inhibition of human SN12C cells assessed as cell growth at 10^-6 M after 48 hrs by SRB assay", "conditions": "read-out: Activity"}, "NCI-H322M": {"system": "NCI-H322M", "test": "Growth inhibition of human NCI-H322M cells assessed as cell growth at 10^-7 M after 48 hrs by SRB assay", "conditions": "read-out: Activity"}, "T47D": {"system": "T47D", "test": "Growth inhibition of human T47D cells assessed as cell growth at 10^-8 M after 48 hrs by SRB assay", "conditions": "read-out: Activity"}, "NCI-H226": {"system": "NCI-H226", "test": "Growth inhibition of human NCI-H226 cells assessed as cell growth at 10^-4 M after 48 hrs by SRB assay", "conditions": "NCI-H226, 48 h, read-out: Activity"}, "[10]": {"test": "Growth inhibition of human EKVX cells assessed as cell growth at 10^-8 M after 48 hrs by SRB assay", "conditions": "read-out: Activity"}, "RPMI-8226 [11]": {"system": "RPMI-8226", "test": "Growth inhibition of human RPMI8226 cells assessed as cell growth at 10^-8 M after 48 hrs by SRB assay", "conditions": "RPMI-8226, 48 h, read-out: Activity"}, "[12]": {"test": "Growth inhibition of human HOP92 cells assessed as cell growth at 10^-5 M after 48 hrs by SRB assay", "conditions": "HOP-92, 48 h, read-out: Activity"}, "SNB-75": {"system": "SNB-75", "test": "Cytotoxicity against human SNB75 cells after 48 hrs by SRB assay", "conditions": "SNB-75, 48 h", "procedure,_shortened": "as §1"}, "NCI-H460": {"system": "NCI-H460", "test": "Growth inhibition of human NCI-H460 cells assessed as cell growth at 10^-7 M after 48 hrs by SRB assay", "conditions": "NCI-H460, 48 h, read-out: Activity"}, "SNB-19 [13]": {"system": "SNB-19", "test": "Growth inhibition of human SNB19 cells assessed as cell growth at 10^-5 M after 48 hrs by SRB assay", "conditions": "SNB-19, 48 h, read-out: Activity"}, "SF-268": {"system": "SF-268", "test": "Growth inhibition of human SF268 cells assessed as cell growth at 10^-4 M after 48 hrs by SRB assay", "conditions": "SF-268, 48 h, read-out: Activity"}, "SK-MEL-28": {"system": "SK-MEL-28", "test": "Growth inhibition of human SK-MEL-28 cells assessed as cell growth at 10^-7 M after 48 hrs by SRB assay", "conditions": "SK-MEL-28, 48 h, read-out: Activity"}, "SW-620": {"system": "SW-620", "test": "Growth inhibition of human SW620 cells assessed as cell growth at 10^-8 M after 48 hrs by SRB assay", "conditions": "SW-620, 48 h, read-out: Activity"}, "[14]": {"test": "Growth inhibition of human OVCAR8 cells assessed as cell growth at 10^-7 M after 48 hrs by SRB assay", "conditions": "OVCAR-8, 48 h, read-out: Activity"}, "SK-OV-3": {"system": "SK-OV-3", "test": "Growth inhibition of human SKOV3 cells assessed as cell growth at 10^-8 M after 48 hrs by SRB assay", "conditions": "SK-OV-3, 48 h, read-out: Activity"}, "RPMI-8226 [15]": {"system": "RPMI-8226", "test": "Growth inhibition of human RPMI8226 cells assessed as cell growth at 10^-6 M after 48 hrs by SRB assay", "conditions": "RPMI-8226, 48 h, read-out: Activity"}, "SR": {"system": "SR", "test": "Growth inhibition of human SR cells assessed as cell growth at 10^-6 M after 48 hrs by SRB assay", "conditions": "read-out: Activity"}, "MDA-MB-468": {"system": "MDA-MB-468", "test": "Growth inhibition of human MDA-MB-468 cells assessed as cell growth at 10^-6 M after 48 hrs by SRB assay", "conditions": "MDA-MB-468, 48 h, read-out: Activity"}, "PC-3": {"system": "PC-3", "test": "Cytotoxicity against human PC3 cells after 48 hrs by SRB assay", "conditions": "PC-3, 48 h", "procedure,_shortened": "as §1"}, "[16]": {"conditions": "read-out: LC50 (the source's name)"}, "[17]": {"conditions": "read-out: pLC50 (the source's name) (converted)"}}}
{"compound": "Cc1ccc(-c2nc3ccc(Cl)cc3c(=O)n2/N=C/c2ccccc2)cc1", "values": [{"measurement": "GI50", "setting": "CAKI-1; read-out: GI50", "value": 4.82, "unit": "µM"}, {"measurement": "CC50", "setting": "CAKI-1; [16]", "value": "> 100", "unit": "µM"}, {"measurement": "TGI", "setting": "CAKI-1; read-out: TGI", "value": "> 100", "unit": "µM"}, {"measurement": "GI50", "setting": "CAKI-1; read-out: pGI50 (converted)", "value": 4.79, "unit": "µM"}, {"measurement": "CC50", "setting": "CAKI-1; [17]", "value": "> 100", "unit": "µM"}, {"measurement": "TGI", "setting": "CAKI-1; read-out: pTGI", "value": "> 100", "unit": "µM"}, {"measurement": "growth at 0.1 µM", "setting": "M14 [1]", "value": 96, "unit": "%"}, {"measurement": "growth at 10 µM", "setting": "KM12 [2]", "value": 74, "unit": "%"}, {"measurement": "growth at 0.01 µM", "setting": "SNB-19 [3]", "value": 96, "unit": "%"}, {"measurement": "growth at 10 µM", "setting": "M14 [4]", "value": 60, "unit": "%"}, {"measurement": "growth at 1 µM", "setting": "KM12 [5]", "value": 91, "unit": "%"}, {"measurement": "growth at 100 µM", "setting": "M14 [6]", "value": 47, "unit": "%"}, {"measurement": "growth at 100 µM", "setting": "[7]", "value": 48, "unit": "%"}, {"measurement": "growth at 100 µM", "setting": "786-0", "value": 17, "unit": "%"}, {"measurement": "GI50", "setting": "HCT-116; read-out: GI50", "value": 5.51, "unit": "µM"}, {"measurement": "CC50", "setting": "HCT-116; [16]", "value": "> 100", "unit": "µM"}, {"measurement": "TGI", "setting": "HCT-116; read-out: TGI", "value": "> 100", "unit": "µM"}, {"measurement": "GI50", "setting": "HCT-116; read-out: pGI50 (converted)", "value": 5.5, "unit": "µM"}, {"measurement": "CC50", "setting": "HCT-116; [17]", "value": "> 100", "unit": "µM"}, {"measurement": "TGI", "setting": "HCT-116; read-out: pTGI", "value": "> 100", "unit": "µM"}, {"measurement": "growth at 0.01 µM", "setting": "[8]", "value": 93, "unit": "%"}, {"measurement": "growth at 1 µM", "setting": "HOP-62", "value": 86, "unit": "%"}, {"measurement": "growth at 10 µM", "setting": "[9]", "value": 96, "unit": "%"}, {"measurement": "growth at 1 µM", "setting": "SN12C", "value": 91, "unit": "%"}, {"measurement": "growth at 0.1 µM", "setting": "NCI-H322M", "value": 76, "unit": "%"}, {"measurement": "growth at 0.01 µM", "setting": "T47D", "value": 89, "unit": "%"}, {"measurement": "growth at 100 µM", "setting": "NCI-H226", "value": 18, "unit": "%"}, {"measurement": "growth at 0.01 µM", "setting": "[10]", "value": 92, "unit": "%"}, {"measurement": "growth at 0.01 µM", "setting": "RPMI-8226 [11]", "value": 95, "unit": "%"}, {"measurement": "growth at 10 µM", "setting": "[12]", "value": 43, "unit": "%"}, {"measurement": "GI50", "setting": "SNB-75; read-out: GI50", "value": 1.39, "unit": "µM"}, {"measurement": "CC50", "setting": "SNB-75; [16]", "value": "> 100", "unit": "µM"}, {"measurement": "TGI", "setting": "SNB-75; read-out: TGI", "value": 4.74, "unit": "µM"}, {"measurement": "GI50", "setting": "SNB-75; read-out: pGI50 (converted)", "value": 1.38, "unit": "µM"}, {"measurement": "CC50", "setting": "SNB-75; [17]", "value": "> 100", "unit": "µM"}, {"measurement": "TGI", "setting": "SNB-75; read-out: pTGI (converted)", "value": 4.79, "unit": "µM"}, {"measurement": "growth at 0.1 µM", "setting": "NCI-H460", "value": 99, "unit": "%"}, {"measurement": "growth at 10 µM", "setting": "SNB-19 [13]", "value": 34, "unit": "%"}, {"measurement": "growth at 100 µM", "setting": "SF-268", "value": 36, "unit": "%"}, {"measurement": "growth at 0.1 µM", "setting": "SK-MEL-28", "value": 97, "unit": "%"}, {"measurement": "growth at 0.01 µM", "setting": "SW-620", "value": 96, "unit": "%"}, {"measurement": "growth at 0.1 µM", "setting": "[14]", "value": 100, "unit": "%"}, {"measurement": "growth at 0.01 µM", "setting": "SK-OV-3", "value": 98, "unit": "%"}, {"measurement": "growth at 1 µM", "setting": "RPMI-8226 [15]", "value": 90, "unit": "%"}, {"measurement": "growth at 1 µM", "setting": "SR", "value": 52, "unit": "%"}, {"measurement": "growth at 1 µM", "setting": "MDA-MB-468", "value": 92, "unit": "%"}, {"measurement": "GI50", "setting": "PC-3; read-out: GI50", "value": 83, "unit": "µM"}, {"measurement": "CC50", "setting": "PC-3; [16]", "value": "> 100", "unit": "µM"}, {"measurement": "TGI", "setting": "PC-3; read-out: TGI", "value": "> 100", "unit": "µM"}, {"measurement": "GI50", "setting": "PC-3; read-out: pGI50 (converted)", "value": 83.2, "unit": "µM"}, {"measurement": "CC50", "setting": "PC-3; [17]", "value": "> 100", "unit": "µM"}, {"measurement": "TGI", "setting": "PC-3; read-out: pTGI", "value": "> 100", "unit": "µM"}]}
